# A selection: hits, their analogues and other compounds. The true share with any hit is near 4.9%.
# Hep lipid drop = hepatic lipid droplet formation modulation | AML12 mouse hepatocytes, oleate lipid droplets, BODIPY imaging | inhibition, % at 6.5 µM | 240,000 compounds, 0.4% hits | AID 1656;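 active means lipid droplet intensity inhibited by at least 50%, with more than 500 cells counted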
#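 Assay system: AML12 mouse liver cells | Compound: 6.5 µM single-point dosing | Schedule: Overnight exposure | Technique: Fluorescence imaging, 20x objective, two fields per well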
# HSF1 activator = increases HSF-1 driven luciferase reporter signal. NIH3T3-HGL HSF-1 luciferase reporter, MG132, 8 h; 100% = twice DMSO control signal. activation, % at 9 µM. 300,000 compounds, 1.7% hits. AID 504408;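 active means mean replicate activation of at least 50% with a set share of replicates each reaching 50%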;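 further: 0% = median of the neutral control wells and 100% = twice that signal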
# PHOSPHO1 inh = inhibitors of human PHOSPHO1 phosphatase; inhibition, % at 13.3 µM; recombinant PHOSPHO1, absorbance phosphatase assay; Q8TCT1; 290,000 compounds, 1.1% hits; in the data active means inhibition above about 60%
# HSF1 inhib = HSF1 inhibition; NIH3T3-HGL HSE-luciferase, MG132-induced, luminescence 8 h; active compounds read low; activity change, negative = inhibition, % at 7.5 µM (by protocol); 300,000 compounds, 0.77% hits; AID 2098;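 active means more than half of replicate wells show activity change below -50%, luminescence cut by over half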;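 further: luciferase reports HSF-1 transcriptional activity via heat shock element; 0% = median of DMSO wells and -100% = zero luminescence signal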
# CHT block = inhibitors of human choline transporter CHT | 310,000 compounds, 0.86% hits | Q9GZV3 | B-score at 10 µM | AID 488975 | CHT-expressing cells, membrane potential dye, choline response; active compounds read low;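 active means B-score over 3 SD under the library average, and starting fluorescence ratio not unusually high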;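 further: choline stimulus applied at its EC90 after an EC20 pre-addition; B-score computed on integrated fluorescence ratio after choline addition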
# Target sequence (Q9GZV3 whole entry, looked up): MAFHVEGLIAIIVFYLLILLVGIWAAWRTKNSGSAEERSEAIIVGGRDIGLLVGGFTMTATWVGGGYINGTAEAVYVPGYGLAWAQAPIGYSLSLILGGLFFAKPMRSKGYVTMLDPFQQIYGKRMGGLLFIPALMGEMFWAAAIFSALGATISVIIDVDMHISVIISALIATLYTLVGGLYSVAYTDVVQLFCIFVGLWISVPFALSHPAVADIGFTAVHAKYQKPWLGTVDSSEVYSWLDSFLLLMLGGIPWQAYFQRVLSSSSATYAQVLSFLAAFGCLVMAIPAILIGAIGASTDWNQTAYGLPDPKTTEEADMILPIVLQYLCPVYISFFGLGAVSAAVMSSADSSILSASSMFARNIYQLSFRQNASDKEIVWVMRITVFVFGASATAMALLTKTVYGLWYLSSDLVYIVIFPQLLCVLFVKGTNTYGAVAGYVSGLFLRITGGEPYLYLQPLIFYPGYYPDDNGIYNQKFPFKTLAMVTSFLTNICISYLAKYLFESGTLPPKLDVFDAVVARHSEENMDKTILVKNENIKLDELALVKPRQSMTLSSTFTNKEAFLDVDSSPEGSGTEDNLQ
# CHT allo act = allosteric activators of human choline transporter CHT; Q9GZV3; CHT-expressing cells, membrane potential dye, choline EC20; active compounds read high; LV-AA mutant CHT in HEK293 cells; B-score at 10 µM; 310,000 compounds, 0.49% hits; AID 488977;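 active means initial fluorescence not abnormally high and integrated response B-score, plate-corrected, over 3 SD above library mean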
# CHT inh conf = confirmation of human choline transporter CHT inhibitors; shares compounds with CHT block; CHT-expressing cells, choline membrane potential dye; LV-to-AA substituted CHT, HEK293 cells; CHT activity remaining % of control (active compounds read low), % at 10 µM; 2,400 compounds, 70% hits;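 active means choline transporter activity left, mean of duplicates at 10 µM, below buffer-only control mean minus 3 SD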;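 further: depolarization triggered by choline at its EC90 following an EC20 pre-addition; 0% = hemicholinium-3 full block and 100% = buffer-only control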
# HEK293 CHT ctr = counter-screen for CHT inhibitors: effect in parental HEK293 cells | membrane potential dye, choline response; active = decrease or increase beyond buffer ±3SD | shares compounds with CHT block | 2,400 compounds, 4% hits | membrane potential ratio readout (active if shifted either direction beyond buffer ±3SD; no single direction) at 10 µM;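 further: parental cells lack the transporter so any hit is non-specific; ratio is peak minus trough fluorescence over baseline after EC90 choline challenge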
# Numbers without * were called inactive; i = inactive; . = no result shown.
SMILES,Hep lipid drop,HSF1 activator,PHOSPHO1 inh,HSF1 inhib,CHT block,CHT allo act,CHT inh conf,HEK293 CHT ctr
CCC(=O)Nc1cccc(-c2cc3ccccc3oc2=O)c1,0,-37,10,-30,i,i,.,.
CCN1CCCC1CNC(=O)c1ccc2c(c1)N(Cc1cccc(Cl)c1)C(=O)c1ccccc1S2(=O)=O (configuration not stated),-17,13,28,2,-12*,i,28%*,i
COc1c(C)cccc1C(=O)Nc1ccc(N2CCN(S(C)(=O)=O)CC2)cc1,.,43,15,23,i,i,.,.
Cc1cc(C)nc(SCc2cc(=O)c(OC(=O)c3ccco3)co2)n1,2,-12,-3,-3,-6.1*,i,17%*,i
COc1ccccc1CNC(=O)COC(=O)Cc1cccs1,-8,-9,-7,-6,i,i,.,.
CC1=NOC(=O)/C1=C/c1ccc(O)c(Br)c1,1,11,20,-3,-9.6*,i,21%*,i
N#Cc1ccsc1NC(=O)c1cnccn1,.,6,.,-2,i,i,.,.
CCOc1ccccc1C(=O)NC(C(=O)OCC(=O)Nc1nnc(-c2ccccc2)o1)C(C)C (configuration not stated),-3,13,0,-12,-5.7*,i,i,i
O=C(CSC1CS(=O)(=O)c2cc([N+](=O)[O-])ccc21)NNC(=O)c1ccccc1 (configuration not stated),8,12,42,8,i,i,.,.
CCOC(=O)c1[nH]c(C=O)c(C(=O)OCC)c1C,4,.,-1,.,-5.2*,i,69%*,i
CC(C)(C)NS(=O)(=O)c1cc(C(=O)Nc2sccc2C#N)ccc1Cl,44,-18,-14,0,-5.3*,i,i,i
CCOC(=O)COc1ccc(S(=O)(=O)NCc2ccco2)cc1,17,-4,-34,-1,-7.6*,i,i,i
CC(=O)Nc1ccc(S(=O)(=O)NC2=C(N3CCN(Cc4ccccc4)CC3)C(=O)c3ccccc3C2=O)cc1,20,36,64*,21,-6.2*,i,41%*,2.3*
Oc1c(Cl)cc(Cl)cc1C=Nc1ccc(Br)cc1,.,12,50,16,-6.5*,i,51%*,i
CCc1ccc(NC(=O)CCc2nnc3ccc(N4CCC5(CC4)OCCO5)nn23)cc1,-2,-9,24,-3,i,i,.,.
CN1CCN(CC(=O)Nc2nc(-c3c[nH]c4ccccc34)cs2)CC1,7,-43,-12,-29,-5.4*,i,64%*,i
COc1ccc(C(=O)N2CCCC(O)C2)cc1OC1CCN(C(C)C)CC1 (configuration not stated),-6,-2,37,-4,-7.1*,i,62%*,i
COc1ccc(OC)c(/C=N\NC(=O)c2ccc(COc3ccc(C)cc3[N+](=O)[O-])o2)c1,.,35,.,12,i,i,.,.
Cn1c(=O)n(CC(=O)N2CCN(c3nnc(-c4ccccc4)c4ccccc34)CC2)c2ccccc21,11,19,-8,12,-5.8*,i,i,i
CC(=O)OC1CC2(C)/C(=N\O)CCC2C2CCc3cc(O)ccc3C12 (configuration not stated),31,2,18,-4,-11*,i,3.2%*,i
COC(=O)N/N=C/c1cc(C)n(-c2ccccc2)c1C,-3,22,-18,-1,-8.3*,i,23%*,i
COc1ccc(CCNCc2ccc(OCC(=O)N3CCCCC3)c(OC)c2)cc1OC,-32,-20,42,-9,i,i,.,.
C=CCOC(=O)C1=C(C)NC(SC)=C(C#N)C1c1cccs1 (configuration not stated),.,39,25,11,i,i,.,.
CCOC(=O)CSc1nc(C)cc(C)c1C#N,4,2,52,3,i,i,.,.
COc1ccc(S(=O)(=O)Nc2nc3ccccc3s2)cc1,5,6,-6,-2,i,i,.,.
SMILES,Hep lipid drop,HSF1 activator,PHOSPHO1 inh,HSF1 inhib,CHT block,CHT allo act,CHT inh conf,HEK293 CHT ctr
O=C(CNCc1ccccc1Cl)Nc1ccccc1N1CCCCC1,-9,45,4,19,i,i,.,.
COc1ccc(Nc2nc3ccccc3n2C)cc1,1,39,18,16,-6.5*,i,53%*,i
CC1CCCC(NC(=O)c2ccc(CNc3c(N4CCCC4)c(=O)c3=O)cc2)C1C (configuration not stated),-7,10,-6,0,-13*,i,0.2%*,i
Cc1nn(-c2ccccc2)c(N2CCCC2)c1/C=N/Nc1ccc(S(N)(=O)=O)cc1[N+](=O)[O-],29,3,11,1,-5*,i,i,i
CCN(CC(=O)NCc1cccnc1)S(=O)(=O)c1ccc(OC)cc1,2,5,45,1,i,i,.,.
CCOc1cc(/C=C2\N=C(SC)SC2=O)cc([N+](=O)[O-])c1OC(C)=O,.,-5,41,-5,-5.2*,i,65%*,i
Cc1cccc(NC(=O)CCC2CCN(Cc3nccs3)CC2)c1,14,27,44,2,i,i,.,.
Cc1ccc(NC(=S)NNC(=O)C2CC2c2ccc(C)cc2)cc1 (configuration not stated),-14,13,-11,2,-5.5*,i,58%*,i
CCCn1nc([N+](=O)[O-])c(C(C#N)c2nc3ccccc3s2)c(Cl)c1=O (configuration not stated),-5,60*,23,46,-14*,i,17%*,i
COc1ccc(CCN=Cc2ccc(O)cc2)cc1OC,14,-14,.,-6,i,i,.,.
N#Cc1ccc(-c2ccccc2)nc1SCC(=O)c1cccc(Cl)c1,.,31,-19,9,i,i,.,.
CCN(CC(=O)Nc1ccc(NC(C)=O)cc1)C(=O)CCCOc1ccc(C(C)(C)C)cc1,.,-13,.,8,i,i,.,.
CC1=NC(C)(C)Cc2ccccc21,.,-5,-19,-5,-10*,i,20%*,i
O=C(Nc1cc(Cl)cc(Cl)c1)C(c1ccccc1)N1CCCCC1 (configuration not stated),-21,20,-1,-1,i,i,.,.
Cc1cc(C)nc(N2N=C(CSc3ccc(Cl)cc3)CC2=O)n1,6,-1,-8,4,-5*,i,42%*,i

# Screening results deposited in PubChem by several laboratories.
